One data set deals with HCC cells. Kind of data set: Biochemical examination of metabolic features. The class given is cell-based. To be noted: compared to BAY-876 or fatostatin, Fig. 6.
The subject of data set [1] is miRNA-34a promoter region. Nature of the data set: BSP-NGS methylation of miRNA-34a promoter in MHCC97-H cells. The class given is cell-based. To be noted: MHCC97-H cells with direct expression of NICD, Fig. 7. The method in brief: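 Genomic DNA from NICD-lentivirus-transduced MHCC97-H cells was isolated with a kit and used for bisulfite sequencing PCR plus next-generation sequencing. The region analysed was the miRNA-34a promoter segment chr1: 9152409–9152574, which holds seven CpG sites. Methylation rates were calculated by the Ma et al. (2020) procedure.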

The test system of a further data set is Notch 1 protein and NICD. Nature of the data set: Sub-cellular fraction assay with western blot. Type of data set: cell-based. To be noted: MHCC97-H, 2 μmol/L, 30 min, 1 h, 2 h. The method in brief:
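After treatment, cells were sonicated. Nuclei were pelleted at 800 rpm, 4 °C, ~3 min, and the cytoplasmic fraction at 12,000 rpm, 4 °C, ~10 min. Fractions were boiled ~15 min in SDS-PAGE buffer and blotted onto PVDF. One C-terminal Notch1 antibody detected full-length Notch1 (>220 kDa) and NICD (~110 kDa). β-actin and Lamin A served as cytoplasmic and nuclear markers; detection was by chemiluminescence.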

The next data set concerns miRNA-34a/Notch pathway. Nature of the data set: BSP-NGS, AmpliSeq and western blot of subcutaneous tumour tissues. The class given is in vivo, nude mice. The method in brief:
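Female BALB/c nude mice (5-week-old, SPF) bore subcutaneous MHCC97-H tumours, one per animal, 10 per group. Pralatrexate 5 mg/kg was given by oral gavage every other day for about 15 doses. All excised tumours underwent BSP-NGS (miRNA-34a promoter methylation) and AmpliSeq (miRNA-34a expression). Tumours 2, 4 and 8 were lysed in RIPA/SDS buffer for western blot of NICD against GAPDH.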

For a further data set, the system named is NICD. Nature of the data set: AmpliSeq expression in MHCC97-H cells: NICD. To be noted: MHCC97-H cells with direct expression of NICD, Fig. 7. Type of data set: cell-based.
Another data set has as its system E-Cadherin. Kind of data set: AmpliSeq expression in MHCC97-H cells: E-Cadherin. The class given is cell-based. To be noted: Fig. 5B. The method, boiled down: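 MHCC97-H cells in DMEM with 10% FBS were treated with pralatrexate (2, 1, 0.5), fatostatin (1, 0.1) or BAY-876 (1, 0.1 μmol/L). RNA (10 ng) was reverse transcribed and amplified with custom AmpliSeq RNA panels. Expression was normalised to β-actin. Three replicate wells per sample; three biological replicates.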

A further data set deals with miRNA-34a. Kind of data set: AmpliSeq miRNA-34a expression in MHCC97-H cells. The class given is cell-based. To be noted: MHCC97-H cells with direct expression of NICD, Fig. 7. The method in brief: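 MHCC97-H cells were transduced with NICD lentivirus and cultured in DMEM with 10% FBS. RNA (10 ng) was reverse transcribed and cDNA amplified with custom AmpliSeq RNA panels to quantify miRNA-34a, normalised to β-actin. Three replicate wells per sample; three biological replicates.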

Data set [2] has as its system MHCC97-H cells. Nature of the data set: In vivo tumor model, MHCC97-H subcutaneous tumours. On the set-up: species or system nude mice.
Data set [3] is described as follows: Drug metabolism rate assay. The class given is in vitro ADME. To be noted: human, MHCC97-H cells.
For data set [4], the system named is MHCC97-H cells. Nature of the data set: MTT assay, MHCC97-H cells. The class given is cell-based. To be noted: Homo sapiens, MHCC97H. The method in brief:
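MHCC97-H cells in DMEM with 10% FBS were pretreated 6–8 h with solvent control or pralatrexate (0.5, 1, 2 μmol/L). Molecular targeted drugs were then added as a seven-point series from 10 to 0.01 for about 48 h, with drugs dissolved in DMSO and diluted in DMEM. Viability was read by MTT at OD 490 nm. Inhibition % was computed against control and IC50 fitted in GraphPad Prism.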

In a further data set the test system is LMC-3 cells. Nature of the data set: MTT assay, LMC-3 cells. Type of data set: cell-based. The method, boiled down:
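LMC-3 cells in DMEM with 10% FBS were transfected with control siRNA or siDHFR. They were then exposed to graded sorafenib concentrations and assayed by MTT. Inhibition = (OD490 control − OD490 treated)/OD490 control × 100%. IC50 was fitted from dose–effect curves in GraphPad Prism.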
A general note: Tetrazolium assays rely on reduction of a dye to a coloured formazan, in cell work by metabolically active cells.

Another data set deals with HepG2 2.2.15 cells. Nature of the data set: MTT assay, HepG2 2.2.15 cells. The class given is cell-based. To be noted: Homo sapiens. The method in brief: (§1)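 HCC cells were transfected with control siRNA or siRNA against DHFR. Test compound was dissolved in DMSO, diluted in DMEM and applied at a concentration series. Viability was read by MTT and OD 490 nm. Inhibition = (OD control − OD treated)/OD control × 100%. IC50 was taken from dose–effect curves.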

The test system of a further data set is HepG2 cells. Kind of data set: MTT assay, HepG2 cells. To be noted: Homo sapiens. The class given is cell-based. The method in brief: as §1

“Also recorded” adds a separate entry of the source. Where two headings read alike, the source gives them in different places.

Consider five molecules from PMC11589030 (Discover Oncology, 2024).

For the molecule `C#CCC(Cc1cnc2nc(N)nc(N)c2n1)c1ccc(C(=O)N[C@@H](CCC(=O)O)C(=O)O)cc1` (stereo partly drawn) [Pralatrexate, pralatrexate], the “Warburg effect of HCC cells” value in the data set with HCC cells is “did not inhibit the Warburg effect”. In addition, the “methylation rates of miRNA-34a promoter region” value in [1] is on record as “decrease the methylation rates”. For the same molecule, in the data set with Notch 1 protein and NICD, the “Notch 1 protein expression (cytoplasm)” value is “did not affect the protein expression of Notch 1” and the “distribution of NICD in the nucleus” value is “did not affect the distribution of NICD in the nucleus”. Moreover, in the data set with miRNA-34a/Notch pathway (NICD expression restored in MHCC97-H cells, Pralatrexate 5 mg/kg), the “expression of NICD and Survivin in tumour tissue” value was “no longer able to inhibit the expression of NICD and Survivin”. Besides, in the data set on miRNA-34a/Notch pathway (Pralatrexate 5 mg/kg oral), the “expression of factors related to the Notch pathway in tumour tissue” value is recorded as “down-regulate the expression of factors related to the Notch pathway”, the “expression of miRNA-34a in tumour tissue” value was “up-regulate the expression of miRNA-34a” and the “methylation of the promoter region of miRNA-34a in tumour tissue” value is given as “inhibit the methylation of the promoter region of miRNA-34a”. Also, the “expression levels of NICD and Notch downstream factors” value in the data set on NICD was “no longer able to affect the expression levels of NICD and Notch downstream factors”. Besides, the E-Cadherin expression result in the data set with E-Cadherin is reported as “upregulated the expression of E-cadherin; also recorded: enhanced the expression of E-Cadherin”. Further, the miRNA-34a expression result in the data set with miRNA-34a is reported as “upregulate miRNA-34a expression”. Moreover, in the data set with MHCC97-H cells [2] (5 mg/kg Pralatrexate + 0.2 mg/kg sorafenib, oral), the “effect of combination on antitumour activity of sorafenib” value is reported as “significantly increase the antitumour activity of sorafenib”. Also, in the data set with MHCC97-H cells [2] (Pralatrexate 5 mg/kg oral gavage, alone), the “antitumour activity / cytotoxicity, subcutaneous tumours” value was “did not have significant cytotoxicity and weak”. Moreover, the “anti-tumour activity, subcutaneous tumours” value in the data set with MHCC97-H cells [2] (Pralatrexate higher doses (e.g. 20 mg/kg) oral gavage) was “significant anti-tumour activity”.
Broadly, the half-life is the time in which the quantity being followed falls by half. Read a low half-life as fast loss. For `COc1cccc2c1C(=O)c1c(O)c3c(c(O)c1C2=O)C[C@@](O)(C(=O)CO)C[C@@H]3O[C@H]1C[C@H](N)[C@H](O)[C@H](C)O1` [Adriamycin, adriamycin], the half-life at 0.3 μmol/L in [3] is 13.2 h.
For the molecule `CCCc1cc(-c2nc(-c3ccc(C)cc3)cs2)ccn1` [Fatostatin, fatostatin], the E-Cadherin expression result with E-Cadherin is “enhanced the expression of E-Cadherin”.
For `Cc1c(NC(=O)c2cc(C(N)=O)nc3cc(F)ccc23)c(C(F)(F)F)nn1Cc1ccc(C#N)cc1` [BAY-876], the E-Cadherin expression entry in the data set on E-Cadherin is listed as “enhanced the expression of E-Cadherin”.
A word on the IC50: it is the concentration that inhibits the measured activity by half. As for `CNC(=O)c1cc(Oc2ccc(NC(=O)Nc3ccc(Cl)c(C(F)(F)F)c3)cc2)ccn1` [Sorafenib, sorafenib], the concentration for half-maximal inhibition (IC50) with MHCC97-H cells [4] (read-out: IC50 value of sorafenib in MHCC97-H cells, Control siRNA) worked out at 1110 nM; with MHCC97-H cells [4] (read-out: IC50 values of Sorafenib on MHCC97-H cells, Control group), 1020 nM; in the data set on MHCC97-H cells [4] (read-out: IC50 values of Sorafenib on MHCC97-H cells, DHFR + miRNA-34a), 250 nM; in the data set with MHCC97-H cells [4] (read-out: IC50 values of Sorafenib on MHCC97-H cells, DHFR overexpression), 5380 nM; in the data set with MHCC97-H cells [4] (read-out: IC50 values of Sorafenib on MHCC97-H cells, siDHFR + NICD) it was 5670 nM; in the data set with LMC-3 cells (read-out: IC50 values of sorafenib on HCC cells, LMC-3 cells, control) it was 910 nM. Further, the half-inhibitory concentration (IC50) in the data set with LMC-3 cells (read-out: IC50 values of sorafenib on HCC cells, LMC-3 cells, siDHFR) stood at 25 nM; in the data set on HepG2 2.2.15 cells (HepG2 2.2.15, read-out: IC50 values of sorafenib on HCC cells, HepG2 2.2.15 cells, control), 1250 nM; in the data set with HepG2 2.2.15 cells (HepG2 2.2.15, read-out: IC50 values of sorafenib on HCC cells, HepG2 2.2.15 cells, siDHFR), 13 nM; with HepG2 cells (HepG2, read-out: IC50 values of sorafenib on HCC cells, HepG2 cells, control) it was 1160 nM; in the data set with HepG2 cells (HepG2, read-out: IC50 values of sorafenib on HCC cells, HepG2 cells, siDHFR), 37 nM. This molecule showed a half-life at 1 μmol/L in data set [3] of 18.8 h. Also, the “antitumour activity, subcutaneous tumours” value with MHCC97-H cells [2] (sorafenib 0.2 mg/kg (low dose) oral gavage, alone) is “weak subcutaneous tumourigenic inhibitory activity and weak”.
